Drawing on ChEMBL document CHEMBL1138479, “Synthesis and antiplasmodial activity of aminoalkylamino-substituted neocryptolepine derivatives” (J Med Chem, 2009), this text covers IC50, selectivity ratio and inhibition for 35 compounds.

The subject of one data set is Plasmodium falciparum. Description: Antiplasmodial activity against chloroquine-sensitive Plasmodium falciparum Ghana in human erythrocytes after 72 hrs by Malstat assay. It is filed as functional, organism-based. The gist of the method:
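P. falciparum Ghana strain grown in human erythrocytes in RPMI-1640 at 37 °C under 3% O2, 4% CO2, 93% N2. Exposure to compounds lasted 72 h. Multiplication was read by Malstat with absorbance at 655 nm, and % growth inhibition was taken against negative blanks.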

Data set [1] can be described thus: Cytotoxicity against human MRC5 SV2 cells after 72 hrs by resazurin-based fluorometric assay. It is filed as cell-based. To be noted: MRC5, 72 h. The gist of the method:
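MRC-5 SV2 fibroblasts were kept in MEM with 20 mM L-glutamine and 5% FCS at 37 °C, 5% CO2. Cells were seeded at 10⁴/well onto prediluted compounds and incubated 72 h. Viability was read fluorimetrically after resazurin addition.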

Data set [2] is described as follows: Selectivity index, ratio of IC50 for human MRC5 SV2 cells to IC50 for chloroquine-sensitive Plasmodium falciparum Ghana. It counts as toxicity, cell-based. As to conditions: read-out: Ratio IC50; call rule not given here.
The next data set concerns the target Nucleic Acid. Description: Binding affinity to DNA assessed as intercalation after 24 hrs by DNA-methyl green assay. It counts as nucleic-acid assay. The gist of the method:
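DNA-methyl green reagent (20 mg in 100 mL 0.05 M Tris HCl pH 7.5 with 7.5 mM MgSO4, stirred 24 h at 37 °C) was added to dried compound. A620 was read at 0 and after 24 h at 25 °C. […] Cryptolepine was the positive control.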

The target in data set [3] is T1, Histidine-rich protein PFHRP-II (Plasmodium falciparum, UniProt P05227).
T1 sequence (P05227 whole entry): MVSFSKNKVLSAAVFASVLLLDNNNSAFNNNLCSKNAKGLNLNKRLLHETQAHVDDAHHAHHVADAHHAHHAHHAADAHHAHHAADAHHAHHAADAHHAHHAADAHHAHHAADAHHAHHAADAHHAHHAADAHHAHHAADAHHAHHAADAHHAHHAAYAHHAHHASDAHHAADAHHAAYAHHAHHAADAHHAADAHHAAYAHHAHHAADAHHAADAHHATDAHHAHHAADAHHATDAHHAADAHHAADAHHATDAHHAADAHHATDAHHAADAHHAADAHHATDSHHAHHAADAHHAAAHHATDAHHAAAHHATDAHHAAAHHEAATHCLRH
Description: Inhibition of beta-hematin formation after 18 hrs by microtiter plate assay. It is filed as functional.

The target of data set [4] is T1, Histidine-rich protein PFHRP-II. Description: (§1) Inhibition of beta-hematin formation at 5 milliequivalent after 18 hrs by microtiter plate assay. It is filed as functional.
Data set [5] deals with T2, Histidine-rich protein PFHRP-II (Plasmodium falciparum) (UniProt P05227).
T2 sequence (whole entry): T1 sequence (P05227 whole entry)
The data set is described as §1. It is filed as functional.

Regarding `Cn1c2nc3ccccc3c-2cc2cc(Cl)ccc21`, the IC50 with Plasmodium falciparum was 52 µM; in data set [1] it was above 64 µM; on Nucleic Acid, above 1000 µM; in data set [3], 1.31 milliequivalent. Besides, the selectivity ratio in data set [2] is above 1.
Regarding `Cn1c2nc3ccccc3c-2c(N2CCN(CCO)CC2)c2cc(Cl)ccc21`, the IC50 in the data set with Plasmodium falciparum was 2.28 µM; in data set [1] it was 0.82 µM; on Nucleic Acid, 376 µM; in data set [4], “Not Active”. Besides, the selectivity ratio in data set [2] is 0.4.
As for `Cn1c2nc3ccccc3c-2cc2ccccc21` [NEOCRYPTOLEPINE], the IC50 in data set [1] was determined as 11 µM; in data set [3], 5.97 milliequivalent. For the same compound, the selectivity ratio in data set [2] is 0.4.
As for `CN1CCN(c2c3cc(Cl)ccc3nc3[nH]c4ccccc4c23)CC1`, the IC50 in the data set on Plasmodium falciparum is 2.46 µM; in data set [1], 3 µM; at Nucleic Acid, above 1000 µM; in data set [3], 2.09 milliequivalent. For the same compound, the selectivity ratio in data set [2] worked out at 1.
Regarding `Cn1c2nc3ccccc3c-2c(Cl)c2ccccc21` [11-CHLORONEOCRYPTOLEPINE], the IC50 is above 64 µM in the data set on Plasmodium falciparum and 5 µM in data set [1]. Also, the selectivity ratio in data set [2] was below 0.08.
For `Cn1c2nc3ccc(Cl)cc3c-2cc2ccccc21`, the IC50 with Plasmodium falciparum was 29 µM; in data set [1], above 64 µM; at Nucleic Acid, above 1000 µM; in data set [3], 1.23 milliequivalent. Moreover, the selectivity ratio in data set [2] was above 2.
As for `CCN(CC)CCCC(C)Nc1c2c3ccccc3nc-2n(C)c2cccc(Cl)c12` (centres undefined), the results for the IC50 (in the data set on Plasmodium falciparum; in data set [1]; at Nucleic Acid) were 0.35 µM, 21 µM and above 1000 µM, respectively. In addition, the selectivity ratio in data set [2] was 60. In addition, the inhibition (usually the drop in the measured response relative to a control, in per cent) in data set [5] is below 20%.
With `CCN(CC)CCCC(C)Nc1c2ccc(Cl)cc2nc2[nH]c3ccccc3c12` (centres undefined), the IC50 is 0.14 µM in the data set with Plasmodium falciparum, 15 µM in data set [1], above 1000 µM on Nucleic Acid and 4.43 milliequivalent in data set [3]. In addition, the selectivity ratio in data set [2] came out at 107.
Consider `Clc1cccc2nc3[nH]c4ccccc4c3c(Cl)c12`, for which the IC50 in the data set with Plasmodium falciparum is above 64 µM; in data set [1], above 64 µM; at Nucleic Acid it was above 1000 µM; in data set [4], “Not Active”.
For `Cn1c2nc3ccccc3c-2c(Cl)c2ccc(Cl)cc21`, the IC50 in the data set with Plasmodium falciparum was above 64 µM; in data set [1] it was 27 µM; in data set [3], 1.14 milliequivalent. In data set [2], the selectivity ratio is below 0.4.
Turning to `OCCN1CCN(c2c3cc(Cl)ccc3nc3[nH]c4ccccc4c23)CC1`, the IC50 with Plasmodium falciparum is 2.34 µM; in data set [1] it was 2 µM; at Nucleic Acid, above 1000 µM; in data set [3], 2 milliequivalent. The selectivity ratio in data set [2] was 0.9.
For the compound `CCN(CC)CCCC(C)Nc1c2c3ccccc3nc-2n(C)c2cc(Cl)ccc12` (centres undefined), the IC50 in the data set with Plasmodium falciparum stood at 0.13 µM; in data set [1], 14 µM; at Nucleic Acid, 248 µM; in data set [3] it was 5.25 milliequivalent. For the same compound, the selectivity ratio in data set [2] came to 108.
As to `Cn1c2nc3ccccc3c-2c(N2CCC(N3CCCCC3)CC2)c2cc(Cl)ccc21`, the IC50 in the data set with Plasmodium falciparum was 2.46 µM; in data set [1], 4.4 µM; on Nucleic Acid, 180 µM; in data set [4] it was “Not Active”. Besides, the selectivity ratio in data set [2] is 2.
As for `Clc1ccc2nc3[nH]c4ccccc4c3c(Cl)c2c1`, the IC50 in the data set with Plasmodium falciparum is above 64 µM; in data set [1], above 64 µM; at Nucleic Acid, above 1000 µM; in data set [4], “Not Active”.
Consider `CCN1CCCC1CNc1c2c3ccccc3nc-2n(C)c2ccc(Cl)cc12` (centres undefined), for which the IC50 in the data set with Plasmodium falciparum is below 0.25 µM; in data set [1], 0.4 µM; at Nucleic Acid, 645 µM; in data set [4], “Not Active”. The selectivity ratio in data set [2] is above 2.
Take `Clc1ccc2c(Cl)c3c(nc2c1)[nH]c1ccccc13`: the IC50 with Plasmodium falciparum is above 64 µM; in data set [1] it was above 64 µM; on Nucleic Acid, above 1000 µM; in data set [4] it was “Not Active”.
`Cn1c2nc3ccccc3c-2c(NCCN2CCCC2)c2cc(Cl)ccc21`: the IC50 with Plasmodium falciparum is below 0.25 µM; in data set [1], below 0.25 µM; at Nucleic Acid, 186 µM; in data set [4], “Not Active”.
For the compound `CN1CCN(c2c3c4ccccc4nc-3n(C)c3ccc(Cl)cc23)CC1`, the IC50 in the data set with Plasmodium falciparum is 2.1 µM; in data set [1] it was 1 µM; on Nucleic Acid, 358 µM; in data set [4], “Not Active”. Besides, the selectivity ratio in data set [2] is 0.5.
Take `Cn1c2nc3ccccc3c-2c(Cl)c2c(Cl)cccc21`: the IC50 is 39 µM with Plasmodium falciparum, 34 µM in data set [1], above 1000 µM at Nucleic Acid and “Not Active” in data set [4]. The selectivity ratio in data set [2] came out at 0.9.
For `CCN(CC)CCCC(C)Nc1ccc2cc3c4ccccc4nc-3n(C)c2c1` (centres undefined), the IC50 in the data set on Plasmodium falciparum stood at 0.015 µM; in data set [1], 16 µM. Also, the selectivity ratio in data set [2] is 1070.
Turning to `CCN(CC)CCCC(C)Nc1c2c(Cl)cccc2nc2[nH]c3ccccc3c12` (centres undefined), the IC50 is 1.2 µM in the data set with Plasmodium falciparum, 20 µM in data set [1], above 1000 µM on Nucleic Acid and 3.05 milliequivalent in data set [3]. Also, in data set [2], the selectivity ratio is 17.
As to `CN(C)CCNc1c2c3ccccc3nc-2n(C)c2ccc(Cl)cc12`, the IC50 in the data set with Plasmodium falciparum was below 0.25 µM; in data set [1] it was below 0.25 µM; at Nucleic Acid, 164 µM; in data set [4] it was “Not Active”.
Regarding `CCN(CC)CCCC(C)Nc1ccc2c(c1)cc1c3ccccc3nc-1n2C` (centres undefined), the IC50 in the data set with Plasmodium falciparum stood at 0.03 µM; in data set [1], 7.2 µM; at Nucleic Acid, 128 µM; in data set [3] it was 1.45 milliequivalent. The selectivity ratio in data set [2] was determined as 240.
For `Clc1ccc2nc3[nH]c4ccccc4c3c(N3CCC(N4CCCCC4)CC3)c2c1`, the IC50 in the data set on Plasmodium falciparum is below 0.25 µM; in data set [1], 2 µM; at Nucleic Acid, above 1000 µM; in data set [3] it was 2.2 milliequivalent. For the same compound, the selectivity ratio in data set [2] is above 8.
For `Clc1ccc2nc3[nH]c4ccccc4c3c(NCCN3CCCC3)c2c1` the same measures were 3 µM, above 64 µM, above 1000 µM, 5.4 milliequivalent and above 21.
On to `Cn1c2nc3ccccc3c-2c(NCCN2CCOCC2)c2cc(Cl)ccc21`, for which the IC50 is 0.69 µM in the data set with Plasmodium falciparum, 0.37 µM in data set [1], 118 µM at Nucleic Acid and “Not Active” in data set [4]. Also, the selectivity ratio in data set [2] amounted to 0.5.
On to `Cn1c2nc3ccccc3c-2c(Cl)c2cc(Cl)ccc21`, for which the IC50 in the data set with Plasmodium falciparum was above 64 µM; in data set [1], above 64 µM; at Nucleic Acid, above 1000 µM; in data set [4] it was “Not Active”.
For the compound `CCN(CC)CCCC(C)Nc1ccc2c3cc4ccccc4n(C)c-3nc2c1` (centres undefined), the IC50 in the data set on Plasmodium falciparum came to 0.01 µM; in data set [1], 18 µM; on Nucleic Acid it was 219 µM; in data set [3], 4.4 milliequivalent. Also, the selectivity ratio in data set [2] stood at 1800.
In the case of `CCN(CC)CCCC(C)Nc1ccc2nc3n(C)c4ccccc4cc-3c2c1` (centres undefined), the IC50 in the data set on Plasmodium falciparum is 0.14 µM; in data set [1], 16 µM; at Nucleic Acid, 446 µM. Besides, the selectivity ratio in data set [2] was 114. Also, the inhibition in data set [5] was below 20%.
For the compound `Cn1c2nc3cc(Cl)ccc3c-2cc2ccccc21`, the IC50 in the data set on Plasmodium falciparum is above 64 µM; in data set [1] it was above 64 µM; at Nucleic Acid it was above 1000 µM; in data set [3] it was 1.55 milliequivalent.
Regarding `CCN1CCCC1CNc1c2cc(Cl)ccc2nc2[nH]c3ccccc3c12` (centres undefined), the IC50 was 0.38 µM in the data set with Plasmodium falciparum, 15 µM in data set [1], above 1000 µM at Nucleic Acid and 1.53 milliequivalent in data set [3]. Moreover, in data set [2], the selectivity ratio was 39.
For the compound `CN(C)CCNc1c2cc(Cl)ccc2nc2[nH]c3ccccc3c12`, the IC50 in the data set on Plasmodium falciparum is 0.4 µM; in data set [1], above 64 µM; at Nucleic Acid, above 1000 µM; in data set [3], 3.68 milliequivalent. Besides, in data set [2], the selectivity ratio was above 160.
With `Cn1c2nc3ccccc3c-2cc2ccc(Cl)cc21`, the IC50 was determined as 41.1 µM with Plasmodium falciparum and 21 µM in data set [1]. Also, the selectivity ratio in data set [2] stood at 0.5.
As for `Clc1ccc2nc3[nH]c4ccccc4c3c(NCCN3CCOCC3)c2c1`, the IC50 was 33 µM in the data set with Plasmodium falciparum, above 64 µM in data set [1], above 1000 µM on Nucleic Acid and “Not Active” in data set [4]. For the same compound, the selectivity ratio in data set [2] is above 2.
For `CCN(CC)CCCC(C)Nc1c2c3ccccc3nc-2n(C)c2ccccc12` (centres undefined), the IC50 in the data set on Plasmodium falciparum was 0.62 µM; in data set [1] it was 20 µM; on Nucleic Acid, 312 µM; in data set [3] it was 4.11 milliequivalent. Also, in data set [2], the selectivity ratio was 32.
